Reference: ChEMBL document CHEMBL1122988, “Studies on antianaphylactic agents. 7. Synthesis of antiallergic 5-oxo-5H-[1]benzopyrano[2,3-b]pyridines” (1985)

How the values were obtained:
Assay type in all cases: functional
[1] = tested on: Rattus norvegicus; experiment: Anti-passive cutaneous anaphylaxis activity in rat (intravenous administration); settings: read-out: ID50 (the source's name)
Outline: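 Male Sprague-Dawley rats (8 weeks, ~280 g) were sensitized passively. Antiserum was raised with egg albumin im plus killed B. pertussis ip, and diluted fourfold. Four 0.05-mL intradermal dorsal injections were given, with a 72-h latency. Challenge was iv with 5 mg egg albumin plus 10 mg Evans blue in 1 mL saline. Drug in saline or PEG 400 was given iv immediately before challenge. Dye leakage area was read at 30 min. ID50 came from a least-squares log dose–area fit.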

[2] = tested on: Rattus norvegicus; experiment: Compound was evaluated for anti passive cutaneous anaphylaxis activity in fasted rats administered oral route; settings: read-out: ID50 (the source's name)
Outline: (§1)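 Homologous rat PCA in male Sprague-Dawley rats (8 weeks, ~280 g). Skin sites received 72 h of exposure to fourfold-diluted egg albumin antiserum. Drug was suspended in 5% gum arabic and given orally 5 min before iv challenge with egg albumin and Evans blue. Rats were bled 30 min later and dye leakage area (mm2) was measured. ID50 came from least-squares log dose regression, with Fieller fiducial limits.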

[3] = tested on: Rattus norvegicus; experiment: Compound was evaluated for anti passive cutaneous anaphylaxis activity in nonfasted rats administered oral route; settings: read-out: ID50 (the source's name); outline: as §1
[4] = tested on: Rattus norvegicus; experiment: Compound was evaluated for anti passive cutaneous anaphylaxis activity in nonfasted rat, administered through intravenous route; settings: oral, in the assay text read “oral” for “intravenous”, read-out: ID50 (the source's name)
[5] = tested on: Rattus norvegicus; experiment: Compound was evaluated for anti passive cutaneous anaphylaxis activity in fasted rat, administered through intravenous route; settings: oral, in the assay text read “oral” for “intravenous”, read-out: ID50 (the source's name)

Row | Compound | ED50 [1] [mg/kg] | other results
1 | CONc1nc2oc3ccc(C(C)C)cc3c(=O)c2cc1C(=O)O | 0.0076 | ED50 [2]: 0.59 mg/kg; ED50 [3]: 4.6 mg/kg
2 | CC(C)c1ccc2oc3ncc(C(=O)O)cc3c(=O)c2c1 | 0.059 | ED50 [3]: 1.2 mg/kg
3 | O=c1c2ccccc2oc2ncc(-c3nn[nH]n3)cc12 | 0.44 | 
4 | CC(C)c1ccc2oc3nc(N)c(C(=O)O)cc3c(=O)c2c1 [AMLEXANOX] | 0.032 | ED50 [2]: 0.73 mg/kg; ED50 [3]: 6.1 mg/kg
5 | COc1cccc2c(=O)c3cc(C(=O)O)c(O)nc3oc12 | 0.1 | 
6 | CCc1ccc(O)c(C(=O)c2cc(C(=O)O)c(C)nc2O)c1 | > 20 | 
7 | COc1ccc2oc3nc(O)c(C(=O)O)cc3c(=O)c2c1 | 0.042 | 
8 | CCc1ccc2oc3nc(N)c(C(=O)O)cc3c(=O)c2c1 | 0.14 | ED50 [4]: 5.4 mg/kg
9 | CC(C)c1ccc2oc3nc(O)c(C(=O)O)cc3c(=O)c2c1 | 0.02 | 
10 | CCc1ccc2oc3nc(C)c(C(=O)O)cc3c(=O)c2c1 | 0.73 | 
11 | Cc1cc(C)c2oc3nc(O)c(C(=O)O)cc3c(=O)c2c1 | 0.12 | 
12 | CNc1nc2oc3ccc(C(C)C)cc3c(=O)c2cc1C(=O)O | 0.39 | 
13 | CONc1nc2oc3ccc(C(C)C)cc3c(=O)c2cc1-c1nn[nH]n1 | 0.19 | 
14 | CCCCONc1nc2oc3ccc(C(C)C)cc3c(=O)c2cc1C(=O)O | 0.028 | ED50 [3]: 3.5 mg/kg
15 | O=C(O)c1cc2c(=O)c3ccccc3oc2nc1O | 0.62 | 
16 | CCc1ccc2oc3ncc(C(=O)O)cc3c(=O)c2c1 | 0.034 | ED50 [4]: 0.95 mg/kg; ED50 [5]: 0.18 mg/kg

Row | Compound | ED50 [1] [mg/kg] | other results
17 | CC(C)c1ccc2oc3ncc(-c4nn[nH]n4)cc3c(=O)c2c1 | 0.0096 | ED50 [2]: 0.034 mg/kg; ED50 [3]: 0.46 mg/kg
18 | CCc1ccc2oc3nc(OC)c(C(=O)O)cc3c(=O)c2c1 | 0.5 | 
19 | O=C(O)c1cnc2oc3ccccc3c(=O)c2c1 | 0.63 | 
20 | CCONc1nc2oc3ccc(C(C)C)cc3c(=O)c2cc1C(=O)O | 0.014 | 
21 | CC(C)c1ccc2oc3nc(NO)c(C(=O)O)cc3c(=O)c2c1 | 0.018 | ED50 [3]: 1 mg/kg
22 | CC(C)c1ccc2oc3nc(N)c(-c4nn[nH]n4)cc3c(=O)c2c1 | 0.064 | 
23 | Cc1cc(C)c2oc3ncc(-c4nn[nH]n4)cc3c(=O)c2c1 | 0.31 | 
24 | CC(C)(C)c1ccc2oc3ncc(-c4nn[nH]n4)cc3c(=O)c2c1 | 0.047 | ED50 [3]: 6 mg/kg
25 | COc1cccc2c(=O)c3cc(C(=O)O)c(N)nc3oc12 | 0.45 | 
26 | Cc1ccc2oc3nc(O)c(C(=O)O)cc3c(=O)c2c1 | 0.1 | 
27 | CCc1ccc2oc3ncc(-c4nn[nH]n4)cc3c(=O)c2c1 | 0.11 | ED50 [3]: 6.4 mg/kg
28 | O=C([O-])c1cc(=O)c2c(OCC(O)COc3cccc4oc(C(=O)[O-])cc(=O)c34)cccc2o1.[Na+].[Na+] [CROMOLYN SODIUM] | 1.4 | 
29 | CCc1ccc2oc3nc(O)c(C(=O)O)cc3c(=O)c2c1 | 0.041 | 
30 | O=c1c2cc(-c3nn[nH]n3)cnc2oc2ccc3ccccc3c12 | 0.84 | 
31 | CCCCc1ccc2oc3nc(N)c(C(=O)O)cc3c(=O)c2c1 | 1.1 | 
